One may read the inhibition as the change of the read-out against control, counted positive when it falls.

The source of these data is ChEMBL document CHEMBL4152210, “Design, synthesis, anti-lung cancer activity, and chemosensitization of tumor-selective MCACs based on ROS-mediated JNK pathway activation and NF-κB pathway inhibition” (Eur J Med Chem, 2018).

This experiment relates to A549. The experiment can be described thus: Anticlonogenic activity against human A549 cells assessed as inhibition of clonogenic growth at 0.5 uM incubated for 2 days followed by replacement of growth media and measured after 8 days by crystal violet staining-based assay relative to control. The format is functional. Put shortly: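 A549 seeded at 1000 cells per well in 6-well plates, exposed to drug alone or combined with cisplatin or 5-Fu over a concentration series. Drug-containing medium replaced after 2 days. After a further 8 days, fixed with 1% methanol/1% formaldehyde and stained with 0.5% crystal violet. Percent inhibition at each concentration calculated relative to control.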

As for `COc1cc(/C=C2\CN(C)C/C(=C\c3cc(OC)c(OC)c(OC)c3)C2=O)cc(OC)c1OC`, the inhibition at 0.5 µM stood at 18%.
